Source: ChEMBL document CHEMBL1138404, “Bisindole alkaloids of the topsentin and hamacanthin classes from a marine sponge Spongosorites sp” (J Nat Prod, 2007)
Converted amounts (≈) assume the structure as drawn.

Columns and labels:
Escherichia coli [1] = experiment: Antibacterial activity against […] Escherichia coli DC0; type: functional
Method in brief: (§1)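 Agar dilution MIC: Mueller Hinton agar plates containing 17 serial dilutions of sample (final 25 to 0.002 μg/mL), meropenem and imipenem as standards. Strains grown 18 h at 37 °C in Fleisch extract broth (10% horse serum for some strains), spotted onto plates by automatic inoculator; MIC read after 18 h incubation.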

Salmonella typhimurium = experiment: Antibacterial activity against […] Salmonella Typhimurium; type: functional, Salmonella enterica subsp. enterica serovar Typhimurium; conditions: Salmonella enterica; method in brief: as §1
Escherichia coli [2] = experiment: Antibacterial activity against […] Escherichia coli DC2; type: functional; method in brief: as §1
[3] = Cytotoxicity against human SK-OV-3 cell line; type: cell-based; conditions: SK-OV-3 cells, read-out: ED50 (the source's name)
Enterococcus faecium = experiment: Antibacterial activity against […] Streptococcus faecium MD8b; type: functional; method in brief: as §1
Pseudomonas aeruginosa [4] = experiment: Antibacterial activity against […] Pseudomonas aeruginosa 1771; type: functional; method in brief: as §1
[5] = Cytotoxicity against human XF498 cell line; type: cell-based; conditions: XF498 cells, read-out: ED50 (the source's name)
Streptococcus pyogenes [6] = experiment: Antibacterial activity against methicillin-resistant Streptococcus pyogenes 308A; type: functional; method in brief: as §1
[7] = Cytotoxicity against human SK-MEL-2 cell line; type: cell-based; conditions: SK-MEL-2 cells, read-out: ED50 (the source's name)
Enterobacter cloacae [8] = experiment: Antibacterial activity against […] Enterobacter cloacae P99; type: functional; method in brief: as §1
Pseudomonas aeruginosa [9] = experiment: Antibacterial activity against […] Pseudomonas aeruginosa 9027; type: functional; method in brief: as §1
Pseudomonas aeruginosa [10] = experiment: Antibacterial activity against […] Pseudomonas aeruginosa 1592E; type: functional; method in brief: as §1
Escherichia coli [11] = experiment: Antibacterial activity against […] Escherichia coli 078; type: functional; method in brief: as §1
Klebsiella aerogenes = experiment: Antibacterial activity against […] Klebsiella aerogenes 1522E; type: functional; method in brief: as §1
Escherichia coli [12] = experiment: Antibacterial activity against […] Escherichia coli 1507E; type: functional; method in brief: as §1
Escherichia coli [13] = experiment: Antibacterial activity against […] Escherichia coli TEM; type: functional; method in brief: as §1
Staphylococcus aureus [14] = experiment: Antibacterial activity against methicillin-resistant Staphylococcus aureus SG511; type: functional; method in brief: as §1
Enterobacter cloacae [15] = experiment: Antibacterial activity against […] Enterobacter cloacae 1321E; type: functional; method in brief: as §1
Streptococcus pyogenes [16] = experiment: Antibacterial activity against methicillin-resistant Streptococcus pyogenes 77A; type: functional; method in brief: as §1
[17] = Cytotoxicity against human A549 cell line; type: cell-based; conditions: A549 cells, read-out: ED50 (the source's name)
Pseudomonas aeruginosa [18] = experiment: Antibacterial activity against […] Pseudomonas aeruginosa 1771M; type: functional; method in brief: as §1
Staphylococcus aureus [19] = experiment: Antibacterial activity against methicillin-resistant Staphylococcus aureus 503; type: functional; method in brief: as §1
Klebsiella oxytoca = experiment: Antibacterial activity against […] Klebsiella oxytoca 1082E; type: functional; method in brief: as §1
[20] = Cytotoxicity against human HCT15 cell line; type: cell-based; conditions: HCT-15 cells, read-out: ED50 (the source's name)
Staphylococcus aureus [21] = experiment: Antibacterial activity against methicillin-resistant Staphylococcus aureus 285; type: functional; method in brief: as §1

Compound | MIC (Escherichia coli [2]) | CC50 [3] | MIC (Pseudomonas aeruginosa [4]) | CC50 [5] | MIC (Streptococcus pyogenes [6]) | CC50 [7] | MIC (Pseudomonas aeruginosa [10]) | MIC (Staphylococcus aureus [14]) | MIC (Streptococcus pyogenes [16]) | CC50 [17] | MIC (Pseudomonas aeruginosa [18]) | MIC (Staphylococcus aureus [19]) | MIC (Klebsiella oxytoca) | CC50 [20] | MIC (Staphylococcus aureus [21]) | other results
O=C1NC[C@@H](c2c[nH]c3cc(Br)ccc23)N=C1c1c[nH]c2ccccc12 [(R)-6'-DEBROMOHAMACANTHIN B] | 25 µg/mL (≈ 61.4 µM) | 8.5 µg/mL (≈ 20.9 µM) | 25 µg/mL (≈ 61.4 µM) | 8.3 µg/mL (≈ 20.4 µM) | 6.3 µg/mL (≈ 15.5 µM) | 7.6 µg/mL (≈ 18.7 µM) | > 25 µg/mL | 12.5 µg/mL (≈ 30.7 µM) | 12.5 µg/mL (≈ 30.7 µM) | 3.71 µg/mL (≈ 9.11 µM) | 25 µg/mL (≈ 61.4 µM) | 12.5 µg/mL (≈ 30.7 µM) | 25 µg/mL (≈ 61.4 µM) | 4.2 µg/mL (≈ 10.3 µM) | 12.5 µg/mL (≈ 30.7 µM) | MIC (Escherichia coli [1]): > 25 µg/mL; MIC (Salmonella typhimurium): > 25 µg/mL; MIC (Enterococcus faecium): > 25 µg/mL; MIC (Enterobacter cloacae [8]): > 25 µg/mL; MIC (Pseudomonas aeruginosa [9]): > 25 µg/mL; MIC (Escherichia coli [11]): > 25 µg/mL; MIC (Klebsiella aerogenes): > 25 µg/mL; MIC (Escherichia coli [12]): > 25 µg/mL; MIC (Escherichia coli [13]): > 25 µg/mL; MIC (Enterobacter cloacae [15]): > 25 µg/mL
COc1cccc2c1C(=O)c1c(O)c3c(c(O)c1C2=O)C[C@@](O)(C(=O)CO)C[C@@H]3O[C@H]1C[C@H](N)[C@H](O)[C@H](C)O1 [DOXORUBICIN] |  | 0.03 µg/mL (≈ 0.0552 µM) |  | 0.01 µg/mL (≈ 0.0184 µM) |  | 0.01 µg/mL (≈ 0.0184 µM) |  |  |  | 0.01 µg/mL (≈ 0.0184 µM) |  |  |  | 0.02 µg/mL (≈ 0.0368 µM) |  | 
O=C1N[C@@H](c2c[nH]c3cc(Br)ccc23)CN=C1c1c[nH]c2cc(Br)ccc12 [HAMACANTHIN A] |  | 5.24 µg/mL (≈ 10.8 µM) |  | 5.6 µg/mL (≈ 11.5 µM) |  | 5.44 µg/mL (≈ 11.2 µM) |  |  |  | 4.49 µg/mL (≈ 9.24 µM) |  |  |  | 4.66 µg/mL (≈ 9.59 µM) |  | 
O=C1NC[C@H](c2c[nH]c3cc(Br)ccc23)N=C1c1c[nH]c2cc(Br)ccc12 [HAMACANTHIN B] |  | 2.61 µg/mL (≈ 5.37 µM) |  | 2.93 µg/mL (≈ 6.03 µM) |  | 1.59 µg/mL (≈ 3.27 µM) |  |  |  | 2.14 µg/mL (≈ 4.4 µM) |  |  |  | 1.52 µg/mL (≈ 3.13 µM) |  | 
C[C@@H](O)[C@H]1C(=O)N2C(C(=O)O)=C(S[C@@H]3CN[C@H](C(=O)N(C)C)C3)[C@H](C)[C@H]12 [MEROPENEM] | 0.013 µg/mL (≈ 0.0339 µM) |  | 0.391 µg/mL (≈ 1.02 µM) |  | 0.004 µg/mL (≈ 0.0104 µM) |  | 0.098 µg/mL (≈ 0.256 µM) | 0.049 µg/mL (≈ 0.128 µM) | 0.004 µg/mL (≈ 0.0104 µM) |  | 0.049 µg/mL (≈ 0.128 µM) | 0.049 µg/mL (≈ 0.128 µM) | 0.049 µg/mL (≈ 0.128 µM) |  | 0.098 µg/mL (≈ 0.256 µM) | 
O=C(C1=NC(c2c[nH]c3cc(Br)ccc23)CN1)c1c[nH]c2ccccc12 (stereo not given) [SPONGOTINE A] |  | 3.71 µg/mL (≈ 9.11 µM) |  | 7.22 µg/mL (≈ 17.7 µM) |  | 5.04 µg/mL (≈ 12.4 µM) |  |  |  | 6.82 µg/mL (≈ 16.7 µM) |  |  |  | 9.8 µg/mL (≈ 24.1 µM) |  | 
O=C(C1=NC(c2c[nH]c3ccccc23)CN1)c1c[nH]c2cc(Br)ccc12 (stereo not given) [SPONGOTINE B] | 25 µg/mL (≈ 61.4 µM) | > 30 µg/mL | > 25 µg/mL | > 30 µg/mL | 25 µg/mL (≈ 61.4 µM) | > 30 µg/mL | > 25 µg/mL | 25 µg/mL (≈ 61.4 µM) | 25 µg/mL (≈ 61.4 µM) | > 30 µg/mL | 25 µg/mL (≈ 61.4 µM) | 25 µg/mL (≈ 61.4 µM) | 25 µg/mL (≈ 61.4 µM) | > 30 µg/mL | 25 µg/mL (≈ 61.4 µM) | MIC (Escherichia coli [1]): > 25 µg/mL; MIC (Salmonella typhimurium): > 25 µg/mL; MIC (Enterococcus faecium): > 25 µg/mL; MIC (Enterobacter cloacae [8]): > 25 µg/mL; MIC (Pseudomonas aeruginosa [9]): > 25 µg/mL; MIC (Escherichia coli [11]): > 25 µg/mL; MIC (Klebsiella aerogenes): > 25 µg/mL; MIC (Escherichia coli [12]): > 25 µg/mL; MIC (Escherichia coli [13]): > 25 µg/mL; MIC (Enterobacter cloacae [15]): > 25 µg/mL
O=C(C1=NC(c2c[nH]c3cc(Br)ccc23)CN1)c1c[nH]c2cc(Br)ccc12 (stereo not given) [SPONGOTINE C] |  | 4.81 µg/mL (≈ 9.89 µM) |  | 5.16 µg/mL (≈ 10.6 µM) |  | 4.82 µg/mL (≈ 9.91 µM) |  |  |  | 5.22 µg/mL (≈ 10.7 µM) |  |  |  | 4.88 µg/mL (≈ 10 µM) |  | 
